Source: ChEMBL document CHEMBL1157419, “Bioactive isocoumarins isolated from the endophytic fungus Microdochium bolleyi” (2008)

What was measured:
Escherichia coli = experiment: Antimicrobial activity against Escherichia coli by agar diffusion method; type: functional
Summary of the method: (§1)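 Test substance dissolved in acetone at 1 mg/mL, and 50 µL (50 µg) applied to a sterile 9 mm filter disk. Disk placed on NB agar, then sprayed with a suspension of the test bacterium (E. coli Gram-negative; B. megaterium Gram-positive). Acetone run as a solvent control.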

Priestia megaterium = experiment: Antimicrobial activity against Bacillus megaterium by agar diffusion method; type: functional; summary of the method: as §1
Microbotryum violaceum = experiment: Antimicrobial activity against Microbotryum violaceum by agar diffusion method; type: functional
Summary of the method: (§2)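 Test substance dissolved in acetone at 1 mg/mL, and 50 µL (50 µg) pipetted onto a sterile 9 mm filter disk. Disk laid on MPY agar, then sprayed with a suspension of the fungus M. violaceum or the alga C. fusca. Acetone tested as a solvent control.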

[Chlorella] fusca = Antimicrobial activity against Chlorella fusca by agar diffusion method; type: functional, Scenedesmus fuscus; summary of the method: as §2

Molecule | inhibition zone (IZ) (Escherichia coli) | inhibition zone (IZ) (Priestia megaterium) | inhibition zone (IZ) (Microbotryum violaceum) | inhibition zone (IZ) ([Chlorella] fusca) | inhibition zone (IZ) ([Chlorella] fusca; Scenedesmus fuscus)
COc1cc2c(c(O)c1OC)C(=O)O[C@@H]1C[C@H](C[C@@H](C)O)O[C@H]21 | 0 mm | 0 mm | 7 mm | 6 mm | –
CCC[C@@H](O)C[C@H]1OC(=O)c2c(cc(OC)c(OC)c2O)[C@H]1O | 10 mm | 7 mm | 9 mm | 10 mm | –
NYSTATIN | 0 mm | 0 mm | 0 mm | – | 20 mm
CN(C)[C@@H]1C(O)=C(C(N)=O)C(=O)[C@@]2(O)C(O)=C3C(=O)c4c(O)cccc4[C@@](C)(O)[C@H]3C[C@@H]12 [TETRACYCLINE] | 18 mm | 18 mm | 10 mm | 0 mm | –
CCC[C@H]1C[C@H]2OC(=O)c3c(cc(OC)c(OC)c3O)[C@H]2O1 [MONOCERIN] | 10 mm | 6 mm | 23 mm | 8 mm | –
COc1cc2c(c(O)c1OC)C(=O)O[C@@H]1C[C@H](C[C@H](C)O)O[C@H]21 | 8 mm | 6 mm | 9 mm | 10 mm | –
C[C@@H]1C[C@@H]([C@H](O)CC2CC(=O)NC(=O)C2)C(=O)[C@@H](C)C1 [CYCLOHEXIMIDE] | 0 mm | 0 mm | 35 mm | 50 mm | –
